# Screening results (PubChem)
# An excerpt weighted towards active compounds, which were near 3.4% of everything screened.
# p97 ATPase inh = blocks human p97 ATPase activity. recombinant p97 ATPase, Kinase-Glo ATP luminescence, 3 h. 220,000 tested, 0.42% active. inhibition, % at 8 µM; in the data active means inhibition above about 15%;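 further: 0% = DMSO vehicle and 100% = wells lacking enzyme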
# ROMK mod = modulators of human ROMK potassium channel. P48048. 130,000 tested, 2% active. B-score at 10 µM. AID 1918. Tet-inducible ROMK, thallium flux fluorescence; actives lie on both sides;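 active means signal ratio slope over the read window, or its plate-corrected B-score, at least 3 SD from the plate mean, either direction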;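 further: B-score of the F/F0 ratio slope over 7 to 12 s after thallium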
# KCC2 mod = modulators of human KCC2 chloride dependent transport | 190,000 tested, 2.2% active | KCC2 cells, thallium flux FluoZin-2 fluorescence | Q9H2X9 | B-score of Tl+ flux slope (higher = more flux/activation; lower = inhibition) at 10 µM;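 active means thallium flux slope and its plate-corrected score both differing from the plate sample mean at a set confidence after two filtering rounds, in either direction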;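 further: slope of fluorescence scaled to starting intensity during 10 to 20 s after thallium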
# MDM2 E3 inh = blocks human Mdm2 ubiquitin ligase activity; cell-based MDM2 ubiquitination luciferase reporter, 2 h; 0 = plate control, 100 = twice control, blank-subtracted; 210,000 tested, 0.11% active; Q00987; AID 1230; signal enhancement, % at 5 µM;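 active means signal enhancement of 30% or more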;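 further: luminescence tracks abundance of the self-degrading MDM2-luciferase fusion protein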
# Target sequence (Q00987 whole entry, looked up, the tested form may be a part): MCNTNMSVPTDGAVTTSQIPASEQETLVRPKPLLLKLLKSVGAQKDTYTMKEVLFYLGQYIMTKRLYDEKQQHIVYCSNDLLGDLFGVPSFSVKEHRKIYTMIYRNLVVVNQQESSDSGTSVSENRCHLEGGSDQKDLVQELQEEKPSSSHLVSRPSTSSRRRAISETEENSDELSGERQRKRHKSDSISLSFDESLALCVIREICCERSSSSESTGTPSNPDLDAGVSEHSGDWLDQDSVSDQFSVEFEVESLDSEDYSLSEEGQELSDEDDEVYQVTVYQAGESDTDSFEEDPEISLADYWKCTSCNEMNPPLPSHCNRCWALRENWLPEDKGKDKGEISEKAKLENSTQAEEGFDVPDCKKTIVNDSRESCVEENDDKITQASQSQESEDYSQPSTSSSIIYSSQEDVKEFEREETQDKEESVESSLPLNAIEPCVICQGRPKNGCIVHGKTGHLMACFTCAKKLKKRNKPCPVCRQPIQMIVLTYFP
#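 system = mammalian cells stably expressing self-ubiquitinating, self-degrading MDM2 E3–luciferase fusion | quantity = 2000 cells per well seeded | incubation = 4 h cell settling then 2 h compound exposure, 37 °C | signal = SteadyLite luminescence, 15 min reagent step | benchmarks = plate control and blank wells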
# PKD1 inh = inhibitors of human PKD1 kinase. Q15139. PKD1 kinase fluorescence polarization assay. inhibition, % (test concentration not listed). 200,000 tested, 0.056% active; in the data active means inhibition above about 50%
# DTT redox prof = compounds producing H2O2 with reducing agent – biochemical, NIH compound library profiling, artefact control for MLSCN library redox annotation, primary screen. DTT-dependent redox cycling H2O2, phenol red/HRP absorbance; 100% = 100 µM peroxide control, 0% = buffer. activation, % at 10 µM. 200,000 tested, 0.03% active. AID 878;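 active means activation of at least 50% relative to the plate's high and low controls in the primary single-dose screen; inactive means activation below 50%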;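 further: compound incubated with DTT at 0.8 mM final as the reducing agent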
# KCC2 secondary = confirmation of human KCC2 transport modulators. shares compounds with KCC2 mod. HEK293-KCC2, thallium flux, FluoZin2 fluorescence; hits give high values. normalised thallium flux (F/F0 slope) at 10 µM. 3,700 tested, 15% active. AID 1713;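 active means thallium flux slope above the same plate's solvent-only control mean plus 3 SD; inconclusive means the two replicate wells disagree; inactive means no significant difference from solvent-only control wells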
# KCC2 bumet counter = thallium flux persisting under bumetanide in KCC2 cells, counter-screen secondary assay; shares compounds with KCC2 mod; HEK293-KCC2 + bumetanide/ouabain, thallium flux FluoZin2; hits give high values; 3,700 tested, 49% active; normalized thallium flux at 10 µM;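 active means thallium entry rate above the same plate's blocked-transporter control wells by more than 3 SD; inconclusive means the two repeat wells disagree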;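 further: raw slope of fluorescence over initial fluorescence between 10 and 20 s after thallium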
# KCC2 sec2 = confirmation of human KCC2 transport modulators. shares compounds with KCC2 mod. HEK293-KCC2, thallium flux FluoZin2 fluorescence; actives lie on both sides; F/F0 rise rate, 10–20 s post-thallium. normalized thallium flux at 10 µM. 3,700 tested, 23% active. AID 1715;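 active means thallium flux slope more than 3 SD above or below the plate's solvent-only control mean, mostly below; inconclusive means the two repeat wells disagreed; inactive means no significant shift from solvent-only controls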;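 further: raw slope with 0.1% DMSO as baseline and bumetanide as block control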
# HEK293 Tl flux = parental HEK flux effect, counter-screen; shares compounds with KCC2 mod; 3,700 tested, 46% active; AID 1716; thallium flux rate (normalised fluorescence) at 10 µM; HEK293 parental cells, thallium flux FluoZin2, ouabain; baseline-ratio fluorescence slope, 10–20 s after thallium;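 active means thallium flux rate significantly above the same plate's solvent-only control wells, beyond their mean plus 3 SD; inconclusive means the two replicate wells gave conflicting results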
# KCC2 retest ouab = KCC2 (human) modulation, ouabain retest; raw Tl+ flux slope (below DMSO = inhibition, above = activation) at 10 µM; HEK293-KCC2, thallium flux FluoZin2 fluorescence; bidirectional: low = inhibitor, high = activator; shares compounds with KCC2 mod; 3,700 tested, 48% active; AID 1717;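 active means thallium flux slope beyond 3 SD from same-plate DMSO control mean in most replicates, usually higher, sometimes lower; inconclusive means repeat tests gave conflicting results; inactive means no significant difference from controls in most replicates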;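 further: slope of initial-normalized fluorescence between seconds 10 and 20 after thallium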
# HEK293 Tl flux2 = acts in parental HEK cells, second KCC2 counter-screen; shares compounds with KCC2 mod; HEK293 parental, thallium flux FluoZin-2 fluorescence slope; thallium flux slope at 10 µM; 3,700 tested, 33% active; AID 1718;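 active means thallium flux slope above the same plate's solvent-control mean plus 3 SD in both duplicate wells; inconclusive means duplicate wells that disagreed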;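 further: run without ouabain in cells lacking the KCC2 cotransporter; slope of fluorescence scaled to its starting value between 10 and 20 s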
# Active calls of the source: *; ? = inconclusive; nt = no result shown.
SMILES,p97 ATPase inh,ROMK mod,KCC2 mod,MDM2 E3 inh,PKD1 inh,DTT redox prof,KCC2 secondary,KCC2 bumet counter,KCC2 sec2,HEK293 Tl flux,KCC2 retest ouab,HEK293 Tl flux2
COc1ccc(-c2nc(=S)c3ccc4ccccc4c3[nH]2)cc1,5.1,0.316,78.7*,-5.9,-2.3,-2.4,0.0216*,0.113*,0.0478*,0.0857*,0.0799*,0.0398*
Cc1[nH]c(=O)[nH]c(=O)c1S(=O)(=O)Nc1ccc(Oc2ccccc2)cc1,2.2,nt,-2.39,-2.3,10.1,2.3,nt,nt,nt,nt,nt,nt
CCC(C)NC(=O)c1ccccc1C(=O)NC(C)CC (centres undefined),2.9,nt,1.75,-14.9,-3.4,-0.2,nt,nt,nt,nt,nt,nt
Cc1cnc([N+](=O)[O-])n1CCOC(=O)NC(=O)c1ccccc1Cl,2.5,0.317,1.06,0.6,5.5,0.7,nt,nt,nt,nt,nt,nt
COc1ccccc1CNC(=O)C1(C)Oc2cccnc2NC1=O (centres undefined),-0.7,0.0693,nt,-25.9,-0.9,-1.6,nt,nt,nt,nt,nt,nt
Cc1nn(-c2ccccc2)c(N)c1Sc1cccc([N+](=O)[O-])c1,-0.9,nt,-7.03*,-5.5,-3.1,-0.7,0.00854,0.00479,0.031,0.00531*,0.0285,0.0097
O=C(NCc1ccncc1)c1cccc(F)c1,1.7,-0.00506,0.51,-5.9,-5.4,-2.7,nt,nt,nt,nt,nt,nt
CCSc1nnc(-c2ccc(S(=O)(=O)N3CCOCC3)cc2)n1CC1CCCO1 (centres undefined),4.4,nt,0.082,6.4,-8.7,2.1,nt,nt,nt,nt,nt,nt
NCCCC[C@@H]1NC(=O)c2cc([N+](=O)[O-])cc(I)c2SC[C@@H](C(N)=O)NC(=O)[C@H](Cc2ccc(O)cc2)NC1=O,9.6,0.15,-1.06,nt,-0.6,0.5,nt,nt,nt,nt,nt,nt
O=C(COC(=O)c1cccnc1Cl)Nc1nc(-c2ccccc2)cs1,-0.5,nt,-5.34*,-13.4,0.7,0.3,0.0056*,0.00626,0.0286,0.00677,0.0409*,0.00997
CCCCn1c(SCC(=O)NCc2ccccc2)nc2ccc(N3CCOCC3)cc2c1=O,-0.8,0.0056,3.99*,-19.0,-3.1,1.4,0.00705,0.016*,0.0343,0.0112*,?,?
O=C(/C=C/c1ccco1)N1CCC(Cc2ccccc2)CC1,-7.4,0.142,-4.94*,-13.4,-3.0,-1.8,0.00698,0.00498,0.0209*,0.00737,0.0145*,0.00992
O=C(CCCSc1nnc(SCCCC(=O)c2ccc(F)cc2)s1)c1ccc(F)cc1,-11.5,nt,nt,-14.6,-3.0,-2.2,nt,nt,nt,nt,nt,nt
CS(=O)(=O)N(CC(=O)Nc1ccc2c(c1)OCCO2)Cc1ccccc1,-4.2,nt,0.0745,-13.9,-7.6,2.4,nt,nt,nt,nt,nt,nt
CCn1c(=O)c2c(n3c(=S)[nH]nc13)-c1ccccc1CC21CCCCC1,-5.4,0.308,65.1*,-10.2,4.4,-0.8,0.00721,0.0698*,?,0.0597*,0.0593*,0.0345*
O=C(CCc1ccccc1)Nc1cccc(NC(=O)CCc2ccccc2)c1,-2.4,-0.41,nt,-10.3,-3.0,0.7,nt,nt,nt,nt,nt,nt
C/C(=N/NC(=O)c1ccc2c(c1)OCO2)c1ccc(Br)s1,4.6,0.513,6.32*,-0.7,-1.3,0.1,0.01,0.0152*,0.0343,?,?,?
Cn1c(=O)c2c(nc(CN3CCN(C(c4ccccc4)c4ccccc4)CC3)n2CC(N)=O)n(C)c1=O,2.4,-0.843,-2.61*,0.1,1.0,0.3,0.0109,0.00679,0.0297,0.00768,0.0337,?
CCN(Cc1ccccc1)Cc1c(F)cccc1F,4.3,nt,nt,-19.6,-8.1,-0.2,nt,nt,nt,nt,nt,nt
CCC(=O)c1ccc(N2CCN(C(=O)Cc3ccccc3)CC2)c(F)c1,-3.5,nt,-1.47,-20.9,-19.4,0.2,nt,nt,nt,nt,nt,nt
CC(C)(C)NC(=O)CCSc1nnc(-c2ccco2)o1,-1.7,0.378,1.6,1.2,-1.4,-0.5,nt,nt,nt,nt,nt,nt
Cc1occc1C(=O)Nc1ccc(OCc2ccccc2)cc1,-13.5,-0.282,-0.449,-16.5,-6.4,0.6,nt,nt,nt,nt,nt,nt
CC1=C(C#N)C(C(F)(F)F)(C(F)(F)F)N=C(c2ccco2)N1,-0.8,0.54,0.885,9.2,-8.4,0.2,nt,nt,nt,nt,nt,nt
C/C(=N/NC(N)=S)c1ccc(Br)s1,0.6,-1.55,19.3*,-9.2,-1.0,0.0,0.0108,0.0324*,0.0307,0.0138*,0.0271,?
CN(c1ccccc1)S(=O)(=O)c1ccc(NC(=O)c2ccc(-c3ccccc3)cc2)cc1,1.0,nt,-0.266,-3.6,-5.1,3.4,nt,nt,nt,nt,nt,nt
COC(=O)c1ccccc1NS(=O)(=O)c1ccc2c3c(cccc13)C(=O)N2,7.3,nt,-0.0834,nt,-8.3,-0.2,nt,nt,nt,nt,nt,nt
CCN(CC)CCn1c(=S)[nH]c2cc3c(cc2c1=O)OCO3,4.3,nt,1.02,-2.2,-6.2,15.4,nt,nt,nt,nt,nt,nt
COCCN1C(=O)/C(=C/c2cc3c(cc2Br)OCO3)NC1=S,0.8,0.545,20.9*,-8.8,0.9,-1.1,0.00585,0.0471*,0.0414*,0.0348*,0.0411*,0.0333*
CC(/C=C/c1ccccc1)=N\NC(=S)NC(C)C,-4.1,-0.472,8.02*,-10.8,1.6,-0.1,0.00683,0.0181*,0.0304,0.0171*,?,0.0136*
Cc1nc2c(-c3ccccc3)c(C)[nH]n2c(=O)c1Cc1ccccc1,5.0,0.0412,4.93*,-15.0,-0.7,-0.2,0.00721,0.0195*,0.0313,0.0149*,?,0.0164*
